# Source: ChEMBL document CHEMBL4257459, “Synergistic antifungal effect of cyclized chalcone derivatives and fluconazole against Candida albicans” (2017)
# How the values were obtained:
# Candida albicans [1] = experiment: Antifungal activity against Candida albicans ATCC 90028 in presence of fluconazole by CLSI protocol based broth microdilution method; format: functional
# Candida albicans [2] = experiment: Antifungal activity against fluconazole resistant Candida albicans 167-2 by CLSI protocol based broth microdilution method; format: functional
# Method in brief: (§1)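 Broth microdilution per CLSI M27-A3 against clinical C. albicans isolates. Strains sub-cultured at least twice on Tryptone Soya Agar, 37 °C, 48 h. Compounds dissolved in DMSO at 2000 μg mL–1 stock. Fluconazole positive control, plus culture, media and vehicle controls. Run in duplicate; MIC in μg mL–1.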
# Candida albicans [3] = experiment: Inhibition of ABC efflux pumps in fluconazole susceptible Candida albicans 004B1 assessed as reduction in energy-dependent rhodamine 6G efflux in presence of 0.1 M glucose after 25 mins by fluorescence assay relative to control
# Method in brief: (§2)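 Cells grown in TSB at 37 °C for 8 h, washed, resuspended in glucose-free PBS at 1 × 10^8 cells. De-energized 45 min with 5 mM deoxyglucose plus 5 mM dinitrophenol. […] Washed, sampled 5–25 min, then 0.1 M glucose added. Absorbance 527 nm, R6G from standard curve.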
# Candida albicans [4] = experiment: Inhibition of ABC efflux pumps in fluconazole susceptible Candida albicans 0079gr assessed as reduction in energy-dependent rhodamine 6G efflux in presence of 0.1 M glucose after 25 mins by fluorescence assay relative to control; method in brief: as §2
# Candida albicans [5] = experiment: Antifungal activity against fluconazole susceptible Candida albicans 0072gr in presence of fluconazole by CLSI protocol based broth microdilution method; format: functional
# Candida albicans [6] = experiment: Antifungal activity against fluconazole susceptible Candida albicans 002B1 in presence of fluconazole by CLSI protocol based broth microdilution method; format: functional
# Candida albicans [7] = experiment: Inhibition of ABC efflux pumps in fluconazole resistant Candida albicans 167-1 assessed as reduction in energy-dependent rhodamine 6G efflux in presence of 0.1 M glucose after 25 mins […] relative to control
# Candida albicans [8] = experiment: Inhibition of ABC efflux pumps in fluconazole susceptible Candida albicans 0072gr assessed as reduction in energy-dependent rhodamine 6G efflux in presence of 0.1 M glucose after 25 mins […] relative to control
# Candida albicans [9] = experiment: Inhibition of ABC efflux pumps in fluconazole susceptible Candida albicans 002B1 assessed as reduction in energy-dependent rhodamine 6G efflux in presence of 0.1 M glucose after 25 mins […] relative to control
# Candida albicans [10] = experiment: Antifungal activity against fluconazole susceptible Candida albicans 004gr in presence of fluconazole by CLSI protocol based broth microdilution method; format: functional
# Candida albicans [11] = experiment: Inhibition of ABC efflux pumps in fluconazole susceptible Candida albicans 004gr assessed as reduction in energy-dependent rhodamine 6G efflux in presence of 0.1 M glucose after 25 mins by fluorescence assay relative to control; method in brief: as §2
# Candida albicans [12] = experiment: Antifungal activity against fluconazole resistant Candida albicans A171 in presence of fluconazole by CLSI protocol based broth microdilution method; format: functional
# Method in brief: (§3)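 Checkerboard-style combination with fluconazole at a 1 : 1 ratio, over concentrations 2–4 fold below each agent's MIC alone, by CLSI broth microdilution. Fractional inhibitory concentration index calculated and interpreted as synergy (<0.5), additive (0.5–1), indifferent or antagonistic.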
# Candida albicans [13] = experiment: Inhibition of ergosterol biosynthesis in fluconazole resistant Candida albicans A171 at 0.5 to 1 times MIC relative to control; format: functional
# Method in brief: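 Total sterols quantified by alcoholic KOH extraction in cells grown in 50 ml TSB with compounds at MIC and ½ MIC; untreated and 8 μg mL–1 fluconazole controls. Spectral scan; ergosterol content from A281.5 and A230 absorbances, dilution factor and pellet weight, correcting for 24(28) DHE.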
# Candida albicans [14] = experiment: Inhibition of ergosterol biosynthesis in fluconazole susceptible Candida albicans ATCC 90028 at 0.5 to 1 times MIC relative to control; format: functional
# Method in brief: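 ATCC90028 grown in 50 ml TSB with MIC and ½ MIC of compound; untreated and 8 μg mL–1 fluconazole controls. Sterols extracted by alcoholic KOH method and spectrophotometrically scanned; ergosterol % calculated from A281.5 and A230 (E values 290 and 518) with dilution factor, per pellet weight.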
# Candida albicans [15] = experiment: Inhibition of ABC efflux pumps in fluconazole susceptible Candida albicans 003gr assessed as reduction in energy-dependent rhodamine 6G efflux in presence of 0.1 M glucose after 25 mins […] relative to control
# Candida albicans [16] = experiment: Antifungal activity against fluconazole resistant Candida albicans 167-1 in presence of fluconazole by CLSI protocol based broth microdilution method; format: functional; method in brief: as §3
# Candida albicans [17] = experiment: Antifungal activity against fluconazole susceptible Candida albicans 003gr in presence of fluconazole by CLSI protocol based broth microdilution method; format: functional
# Candida albicans [18] = experiment: Inhibition of ABC efflux pumps in fluconazole resistant Candida albicans 167-2 assessed as reduction in energy-dependent rhodamine 6G efflux in presence of 0.1 M glucose after 25 mins […] relative to control
# Candida albicans [19] = experiment: Antifungal activity against fluconazole susceptible Candida albicans 004gr by CLSI protocol based broth microdilution method; format: functional
# Method in brief: (§4)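 Clinical isolates and control strain subcultured at least twice on TSA, 37 °C, 48 h. MICs by CLSI M27-A3 broth microdilution; compounds dissolved in DMSO to 2000 μg mL–1 stock. Fluconazole positive control, culture, media and DMSO vehicle controls in each run. Duplicate experiments; MIC in μg mL–1.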
# Candida albicans [20] = experiment: Antifungal activity against fluconazole susceptible Candida albicans 0079gr in presence of fluconazole by CLSI protocol based broth microdilution method; format: functional
# Candida albicans [21] = experiment: Antifungal activity against Candida albicans ATCC 90028 by CLSI protocol based broth microdilution method; format: functional; method in brief: as §4
# Candida albicans [22] = experiment: Antifungal activity against fluconazole resistant Candida albicans 167-2 in presence of fluconazole by CLSI protocol based broth microdilution method; format: functional; method in brief: as §3
# Candida albicans [23] = experiment: Antifungal activity against fluconazole susceptible Candida albicans 0079gr by CLSI protocol based broth microdilution method; format: functional; method in brief: as §4
# Candida albicans [24] = experiment: Antifungal activity against fluconazole resistant Candida albicans 167-1 by CLSI protocol based broth microdilution method; format: functional; method in brief: as §1
# Candida albicans [25] = experiment: Antifungal activity against fluconazole susceptible Candida albicans 0072gr by CLSI protocol based broth microdilution method; format: functional; method in brief: as §4
# Candida albicans [26] = experiment: Antifungal activity against fluconazole susceptible Candida albicans 003gr by CLSI protocol based broth microdilution method; format: functional; method in brief: as §4
# Candida albicans [27] = experiment: Antifungal activity against fluconazole resistant Candida albicans A171 by CLSI protocol based broth microdilution method; format: functional; method in brief: as §1
# Candida albicans [28] = experiment: Inhibition of ABC efflux pumps in fluconazole resistant Candida albicans A171 assessed as reduction in energy-dependent rhodamine 6G efflux in presence of 0.1 M glucose after 25 mins by fluorescence assay relative to control; method in brief: as §2
# Candida albicans [29] = experiment: Antifungal activity against fluconazole susceptible Candida albicans 002B1 by CLSI protocol based broth microdilution method; format: functional; method in brief: as §4
# Candida albicans [30] = experiment: Antifungal activity against fluconazole susceptible Candida albicans 004B1 in presence of fluconazole by CLSI protocol based broth microdilution method; format: functional
# Candida albicans [31] = experiment: Antifungal activity against fluconazole susceptible Candida albicans 004B1 by CLSI protocol based broth microdilution method; format: functional; method in brief: as §4
compound,measurement,setting,value
c1ccc(-c2cc(-c3ccccc3)[nH]n2)cc1,fractional inhibitory concentration index (FICI),Candida albicans [1],0.63 - 2.5
same,MIC,Candida albicans [2],62 to 125 µg/mL
same,inhibition,Candida albicans [3],< 20%
same,inhibition,Candida albicans [4],< 20%
same,fractional inhibitory concentration index (FICI),Candida albicans [5],0.63 - 2.5
same,fractional inhibitory concentration index (FICI),Candida albicans [6],0.63 - 2.5
same,inhibition,Candida albicans [7],< 20%
same,inhibition,Candida albicans [8],< 20%
same,inhibition,Candida albicans [9],< 20%
same,fractional inhibitory concentration index (FICI),Candida albicans [10],0.63 - 2.5
same,inhibition,Candida albicans [11],< 20%
same,fractional inhibitory concentration index (FICI),Candida albicans [12],0.625 - 1.5
same,inhibition (INH),Candida albicans [13],49 - 94%
same,inhibition (INH),Candida albicans [14],66 - 99%
same,inhibition,Candida albicans [15],< 20%
same,fractional inhibitory concentration index (FICI),Candida albicans [16],0.625 - 1.5
same,fractional inhibitory concentration index (FICI),Candida albicans [17],0.63 - 2.5
same,inhibition,Candida albicans [18],< 20%
same,MIC,Candida albicans [19],16 to 62 µg/mL
same,fractional inhibitory concentration index (FICI),Candida albicans [20],0.63 - 2.5
same,MIC,Candida albicans [21],16 to 62 µg/mL
same,fractional inhibitory concentration index (FICI),Candida albicans [22],0.625 - 1.5
same,MIC,Candida albicans [23],16 to 62 µg/mL
same,MIC,Candida albicans [24],62 to 125 µg/mL
same,MIC,Candida albicans [25],16 to 62 µg/mL
same,MIC,Candida albicans [26],16 to 62 µg/mL
same,MIC,Candida albicans [27],62 to 125 µg/mL
same,inhibition,Candida albicans [28],< 20%
same,MIC,Candida albicans [29],16 to 62 µg/mL
same,fractional inhibitory concentration index (FICI),Candida albicans [30],0.63 - 2.5
same,MIC,Candida albicans [31],16 to 62 µg/mL
